ChEMBL document CHEMBL4184285, “Antibacterial activities of mono-, di- and tri-substituted triphenylamine-based phosphonium ionic liquids” (Bioorg Med Chem Lett, 2018)

Assays:
Staphylococcus aureus [1] = experiment: Antibacterial activity against Staphylococcus aureus CIP 7625 after 18 to 24 hrs by broth dilution method; assay type: functional
Acinetobacter baumannii = experiment: Antibacterial activity against Acinetobacter baumannii ATCC 19606 after 18 to 24 hrs by broth dilution method; assay type: functional; conditions: ATCC 19606 = CIP 70.34 = JCM 6841
Escherichia coli = experiment: Antibacterial activity against Escherichia coli CIP54.8 after 18 to 24 hrs by broth dilution method; assay type: functional
Klebsiella pneumoniae = experiment: Antibacterial activity against Klebsiella pneumoniae CIP82.91 after 18 to 24 hrs by broth dilution method; assay type: functional
Staphylococcus aureus [2] = experiment: Antibacterial activity against Staphylococcus aureus SA1199B over-expressing NorA after 18 to 24 hrs by broth dilution method; assay type: functional
Enterococcus faecium = experiment: Antibacterial activity against Enterococcus faecium DSMZ 20477 after 18 to 24 hrs by broth dilution method; assay type: functional
HepG2 = experiment: Cytotoxicity against human HepG2 cells assessed as reduction in cell viability after 24 hrs by WST1 assay; assay type: cell-based; conditions: hepg2, 24 h
Method in brief: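 Human hepatocyte HepG2 cultures were exposed to test material. IC50 was taken as the concentration giving a 50% decrease in cell respiration relative to the untreated control culture.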

Pseudomonas aeruginosa = experiment: Antibacterial activity against Pseudomonas aeruginosa CIP100720 after 18 to 24 hrs by broth dilution method; assay type: functional
Staphylococcus aureus [3] = experiment: Antibacterial activity against Staphylococcus aureus SA1199 after 18 to 24 hrs by broth dilution method; assay type: functional
Klebsiella aerogenes = experiment: Antibacterial activity against Enterobacter aerogenes ATCC 13048 after 18 to 24 hrs by broth dilution method; assay type: functional

SMILES | MIC (Staphylococcus aureus [1]) [µg/mL] | MIC (Acinetobacter baumannii) [µg/mL] | MIC (Escherichia coli) [µg/mL] | MIC (Klebsiella pneumoniae) [µg/mL] | MIC (Staphylococcus aureus [2]) [µg/mL] | MIC (Enterococcus faecium) [µg/mL] | Activity (HepG2) [%] | MIC (Pseudomonas aeruginosa) [µg/mL] | MIC (Staphylococcus aureus [3]) [µg/mL] | MIC (Klebsiella aerogenes) [µg/mL]
CCCCCC[P+](CCCCCC)(CCCCCC)CCCCCCOCc1ccc(N(c2ccccc2)c2ccccc2)cc1.[Cl-] | 2 | > 64 | > 64 | > 64 | 2 | 4 | 0.09 | 16 | 2 | > 64
CCCC[P+](CCCC)(CCCC)CCCCCCOCc1ccc(N(c2ccccc2)c2ccccc2)cc1.[Cl-] | 1 | 16 | 16 | 16 | 0.5 | 1 |  | 32 | 0.5 | 16
CCCCCC[P+](CCCCCC)(CCCCCC)CCCCCCCCCCOCc1ccc(N(c2ccccc2)c2ccccc2)cc1.[Br-] | 2 | 16 | 32 | 32 | 2 | 8 |  | 64 | 1 | > 64
CCCCCCCC[P+](CCCCCCCC)(CCCCCCCC)CCCCCCOCc1ccc(N(c2ccccc2)c2ccccc2)cc1.[Cl-] | 8 | > 64 | > 64 | > 64 | 8 | 16 |  | > 64 | 8 | > 64
CCCCCC[P+](CCCCCC)(CCCCCC)CCCCCCOCc1ccc(N(c2ccccc2)c2ccc(COCCCCCC[P+](CCCCCC)(CCCCCC)CCCCCC)cc2)cc1.[Cl-].[Cl-] | 2 | 16 | 32 | 16 | 2 | 2 | 4.16 | 64 | 2 | > 64
CCCCCC[P+](CCCCCC)(CCCCCC)CCCCCCOCc1ccc(N(c2ccccc2)c2ccccc2)cc1.[Br-] | 2 | 64 | > 64 | 64 | 2 | 4 |  | 64 | 2 | > 64
CCCCCC[P+](CCCCCC)(CCCCCC)CCCCCCOCc1ccc(N(c2ccc(COCCCCCC[P+](CCCCCC)(CCCCCC)CCCCCC)cc2)c2ccc(COCCCCCC[P+](CCCCCC)(CCCCCC)CCCCCC)cc2)cc1.[Cl-].[Cl-].[Cl-] | 2 | 16 | 32 | 16 | 2 | 4 | 4.28 | > 64 | 2 | 64
